As a reminder, the Km is the concentration of substrate that gives half-maximal velocity.

Series [1] relates to CN(Cc1cnc2nc(N)nc(N)c2n1)c1ccc(C(=O)N[C@@H](CCC(=O)O)C(=O)O)cc1. To be noted: LLC-PK1; Membrane vesicle.
Series [2] has as its system C[C@]12CC[C@H](OS(=O)(=O)O)CC1=CC[C@@H]1[C@@H]2CC[C@]2(C)C(=O)CC[C@@H]12. To be noted: LLC-PK1; Membrane vesicle.
The subject of series [3] is C[C@]12CC[C@@H]3c4ccc(O)cc4CC[C@H]3[C@@H]1CC[C@@H]2O[C@@H]1O[C@H](C(=O)O)[C@@H](O)[C@H](O)[C@H]1O. To be noted: LLC-PK1; Membrane vesicle.
In series [4] the target is ATP-binding cassette sub-family C member 11 (Homo sapiens) (UniProt Q96J66). Kind of series: TP_TRANSPORTER: inhibition of Estradiol-17beta-D-glucuronide uptake by Sildenifil at a concentration of 10 uM in membrane vesicle from MRP8-expressing LLC-PK1 cells. It counts as functional, cell membranes. Also on record: scale not given: the % may be the effect or the level left. The method, boiled down: (§1)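 Vesicles (10 µg) from LLC-PK1-MRP8-3 cells incubated 10 min at 37°C with 1 µM [3H]E217βG plus modulator, in 0.25 M sucrose, 10 mM Tris-HCl pH 7.4, 10 mM MgCl2, creatine phosphate/creatine kinase, with 4 mM ATP or 4 mM AMP. Rapid filtration, scintillation counting. ATP-dependent uptake (ATP minus AMP) expressed as % of modulator-free uptake. At least three measurements, each in duplicate.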
Sequence of ATP-binding cassette sub-family C member 11 (Homo sapiens) (Q96J66 whole entry): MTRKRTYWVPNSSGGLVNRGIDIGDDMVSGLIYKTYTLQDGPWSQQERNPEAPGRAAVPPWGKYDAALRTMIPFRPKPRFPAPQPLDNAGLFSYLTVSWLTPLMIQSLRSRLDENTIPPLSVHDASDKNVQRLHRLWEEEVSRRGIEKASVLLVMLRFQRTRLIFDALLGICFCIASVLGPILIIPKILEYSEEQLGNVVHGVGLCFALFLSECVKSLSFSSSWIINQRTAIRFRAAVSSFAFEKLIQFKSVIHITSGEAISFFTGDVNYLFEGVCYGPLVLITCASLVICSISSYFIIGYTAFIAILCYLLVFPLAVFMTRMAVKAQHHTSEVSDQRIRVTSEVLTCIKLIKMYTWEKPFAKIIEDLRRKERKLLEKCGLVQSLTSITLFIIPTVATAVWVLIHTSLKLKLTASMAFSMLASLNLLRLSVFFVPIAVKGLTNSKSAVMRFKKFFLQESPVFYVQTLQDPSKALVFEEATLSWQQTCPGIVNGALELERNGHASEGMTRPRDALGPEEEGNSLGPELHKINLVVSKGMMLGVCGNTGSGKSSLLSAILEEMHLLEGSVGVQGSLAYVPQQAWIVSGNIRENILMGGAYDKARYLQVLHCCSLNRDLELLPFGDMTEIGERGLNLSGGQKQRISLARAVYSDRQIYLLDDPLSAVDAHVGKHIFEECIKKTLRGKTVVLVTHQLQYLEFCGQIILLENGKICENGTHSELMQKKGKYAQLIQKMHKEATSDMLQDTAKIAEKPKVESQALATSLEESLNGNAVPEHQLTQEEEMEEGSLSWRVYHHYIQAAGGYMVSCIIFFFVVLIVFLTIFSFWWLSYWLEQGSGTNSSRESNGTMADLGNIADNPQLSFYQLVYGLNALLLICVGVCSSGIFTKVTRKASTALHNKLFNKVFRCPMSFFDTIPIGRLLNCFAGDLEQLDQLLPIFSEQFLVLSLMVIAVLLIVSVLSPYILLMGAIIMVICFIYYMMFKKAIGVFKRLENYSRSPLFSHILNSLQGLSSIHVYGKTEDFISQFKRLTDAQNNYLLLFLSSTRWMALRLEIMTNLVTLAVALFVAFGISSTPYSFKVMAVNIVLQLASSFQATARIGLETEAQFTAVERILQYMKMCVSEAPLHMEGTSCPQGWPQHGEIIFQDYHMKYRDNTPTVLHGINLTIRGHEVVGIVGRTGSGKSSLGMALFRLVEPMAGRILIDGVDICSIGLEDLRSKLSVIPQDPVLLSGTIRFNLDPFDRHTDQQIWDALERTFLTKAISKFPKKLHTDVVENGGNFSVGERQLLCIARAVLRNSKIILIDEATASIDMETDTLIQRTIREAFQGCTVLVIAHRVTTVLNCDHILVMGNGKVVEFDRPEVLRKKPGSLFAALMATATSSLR

Series [5] shares this target. Kind of series: TP_TRANSPORTER: inhibition of Estradiol-17beta-D-glucuronide uptake by MK-571 at a concentration of 10 uM in membrane vesicle from MRP8-expressing LLC-PK1 cells. It counts as functional, cell membranes. Details: scale not given: the % may be the effect or the level left. In short, it runs like this:
as §1

Series [6] shares this target. Kind of series: TP_TRANSPORTER: inhibition of Estradiol-17beta-D-glucuronide uptake by 2,4-dinitrophenyl-S-glutathione at a concentration of 10 uM in membrane vesicle from MRP8-expressing LLC-PK1 cells. It is filed as functional, cell membranes. Also on record: scale not given: the % may be the effect or the level left. In short, it runs like this: as §1
The target is the same in series [7]. Kind of series: TP_TRANSPORTER: inhibition of Estradiol-17beta-D-glucuronide uptake by Probenecid at a concentration of 10 uM in membrane vesicle from MRP8-expressing LLC-PK1 cells. Also on record: scale not given: the % may be the effect or the level left. It counts as functional, cell membranes. The method, boiled down: as §1
Series [8] shares this target. Kind of series: TP_TRANSPORTER: inhibition of Estradiol-17beta-D-glucuronide uptake by cGMP at a concentration of 10 uM in membrane vesicle from MRP8-expressing LLC-PK1 cells. It counts as functional, cell membranes. Details: scale not given: the % may be the effect or the level left. In short, it runs like this:
as §1

Series [9] has the same target. Kind of series: TP_TRANSPORTER: inhibition of Estradiol-17beta-D-glucuronide uptake by Glycolithocholate at a concentration of 10 uM in membrane vesicle from MRP8-expressing LLC-PK1 cells. It is filed as functional, cell membranes. Details: scale not given: the % may be the effect or the level left. The method, boiled down:
as §1

Series [10] shares this target. Kind of series: TP_TRANSPORTER: inhibition of Estradiol-17beta-D-glucuronide uptake by Dehydroepiandrosterone-3-sulfate at a concentration of 10 uM in membrane vesicle from MRP8-expressing LLC-PK1 cells. It counts as functional, cell membranes. Also on record: scale not given: the % may be the effect or the level left. The method, boiled down: as §1
For series [11] the target is unchanged. Kind of series: TP_TRANSPORTER: inhibition of Estradiol-17beta-D-glucuronide uptake by Glycocholate at a concentration of 10 uM in membrane vesicle from MRP8-expressing LLC-PK1 cells. It is filed as functional, cell membranes. Details: scale not given: the % may be the effect or the level left. In short, it runs like this: as §1
Series [12] shares this target. Kind of series: TP_TRANSPORTER: inhibition of Estradiol-17beta-D-glucuronide uptake by Leukotrien C4 at a concentration of 1 uM in membrane vesicle from MRP8-expressing LLC-PK1 cells. It counts as functional, cell membranes. Details: scale not given: the % may be the effect or the level left. In short, it runs like this: as §1
For series [13] the target is unchanged. Kind of series: TP_TRANSPORTER: inhibition of Estradiol-17beta-D-glucuronide uptake by Indomethacin at a concentration of 10 uM in membrane vesicle from MRP8-expressing LLC-PK1 cells. Details: scale not given: the % may be the effect or the level left. It is filed as functional, cell membranes. The method, boiled down:
as §1

Sequence of ATP-binding cassette sub-family C member 11 (Homo sapiens), Q96J66 (Q96J66 whole entry): as above

For the molecule “ATP-binding cassette sub-family C member 11 (Homo sapiens), Q96J66”, the Km stood at 957 µM in [1], 13 µM in series [2] and 62.9 µM in series [3].

In the case of `CCCc1nn(C)c2c(=O)[nH]c(-c3cc(S(=O)(=O)N4CCN(C)CC4)ccc3OCC)nc12`, the Activity in series [4] is 79%. In the case of `CN(C)C(=O)CCSC(SCCC(=O)O)c1cccc(/C=C/c2ccc3ccc(Cl)cc3n2)c1` (stereo not drawn), in series [5], the Activity was 25%.

As for `N[C@@H](CCC(=O)N[C@H](CSc1ccc([N+](=O)[O-])cc1[N+](=O)[O-])C(=O)NCC(=O)O)C(=O)O`, the Activity in [6] was 17%. `CCCN(CCC)S(=O)(=O)c1ccc(C(=O)O)cc1`: the Activity in series [7] was 76%. For the molecule `Nc1nc2c(ncn2[C@@H]2O[C@@H]3COP(=O)(O)O[C@H]3[C@H]2O)c(=O)[nH]1`, in [8], the Activity was 73%.

Consider `C[C@H](CCC(=O)NCC(=O)O)[C@H]1CC[C@H]2[C@@H]3CC[C@@H]4C[C@H](O)CC[C@]4(C)[C@H]3CC[C@]12C`, for which the Activity in [9] is 16%. On to `C[C@]12CC[C@H](OS(=O)(=O)O)CC1=CC[C@@H]1[C@@H]2CC[C@]2(C)C(=O)CC[C@@H]12`, for which the Activity in series [10] is 196%. As to `C[C@H](CCC(=O)NCC(=O)O)[C@H]1CC[C@H]2[C@@H]3[C@H](O)C[C@@H]4C[C@H](O)CC[C@]4(C)[C@H]3C[C@H](O)[C@]12C`, in series [11], the Activity is 62%. As to `CCCCC/C=C\C\C=C/C=C/C=C/[C@@H](SC[C@@H](NC(=O)CC[C@H](N)C(=O)O)C(=O)NCC(=O)O)[C@@H](O)CCCC(=O)O`, in series [12], the Activity is 72%.

With `COc1ccc2c(c1)c(CC(=O)O)c(C)n2C(=O)c1ccc(Cl)cc1`, the Activity in series [13] is 64%.

Values taken from ChEMBL document CHEMBL2074545, “Transport of bile acids, sulfated steroids, estradiol 17-beta-D-glucuronide, and leukotriene C4 by human multidrug resistance protein 8 (ABCC11)” (Mol Pharmacol, 2004).
